Reference: ChEMBL document CHEMBL1671856, “Chemical target validation studies of aminopeptidase in malaria parasites using alpha-aminoalkylphosphonate and phosphonopeptide inhibitors” (Antimicrob Agents Chemother, 2008)

Legend:
[1] = system: Plasmodium falciparum; experiment: Inhibition of alanyl aminopeptidase activity in Plasmodium falciparum 3D7 at 0.1 uM using Ala-AMC as a substrate by spectrophotometer
How it was run: (§1)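 Cytosolic extract came from free parasites released from infected erythrocytes, then three freeze-thaw cycles and centrifugation at 12,000 x g, 4°C, 20 min. Extract (25 µg/ml final) was preincubated with 0.1 or 10 µM inhibitor in 50 mM Tris-Cl pH 8.0, with or without 1 mM CoCl2, for 15 min at 37°C. Leu-AMC or Ala-AMC (10 µM final) was added. AMC release was read over 30 min (ex 370/em 440 nm).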

[2] = biological target: T1, Leucine aminopeptidase (Plasmodium falciparum 3D7) (UniProt Q8IL11); experiment: Inhibition of leucyl aminopeptidase activity in Plasmodium falciparum 3D7 at 10 uM using Leu-AMC as a substrate by spectrophotometer in presence of 1 mM CoCl2
T1 sequence (whole entry): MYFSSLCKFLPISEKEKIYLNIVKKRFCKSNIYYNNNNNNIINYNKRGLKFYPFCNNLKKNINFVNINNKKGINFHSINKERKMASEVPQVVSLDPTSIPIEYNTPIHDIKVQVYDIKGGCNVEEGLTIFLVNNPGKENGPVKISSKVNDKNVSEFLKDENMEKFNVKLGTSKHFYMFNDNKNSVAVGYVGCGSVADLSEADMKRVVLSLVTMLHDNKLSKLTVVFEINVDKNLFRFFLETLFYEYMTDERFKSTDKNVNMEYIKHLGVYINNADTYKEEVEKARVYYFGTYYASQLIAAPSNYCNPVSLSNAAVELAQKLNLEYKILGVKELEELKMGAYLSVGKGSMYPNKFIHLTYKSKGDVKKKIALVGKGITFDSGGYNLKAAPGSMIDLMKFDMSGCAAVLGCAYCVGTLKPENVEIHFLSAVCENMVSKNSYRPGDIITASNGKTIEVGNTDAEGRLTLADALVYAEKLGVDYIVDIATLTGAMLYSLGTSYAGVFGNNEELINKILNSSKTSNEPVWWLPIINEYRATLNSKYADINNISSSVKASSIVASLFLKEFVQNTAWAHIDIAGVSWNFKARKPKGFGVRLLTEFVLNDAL

[3] = biological target: T1, Leucine aminopeptidase (Plasmodium falciparum 3D7); experiment: Inhibition of leucyl aminopeptidase activity in Plasmodium falciparum 3D7 harboring tPfAP-M17 gene at 0.1 uM using Leu-AMC as a substrate by spectrophotometer in presence of 1 mM CoCl2
[4] = Inhibition of porcine kidney leucyl aminopeptidase; set-up: species or system Sus scrofa
[5] = system: Plasmodium falciparum; experiment: Antimalarial activity against Plasmodium falciparum 3D7 infected in O-positive human erythrocytes after 72 hrs; type: functional, organism-based; conditions: 3D7, 72 h
How it was run: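 Asynchronous asexual blood-stage P. falciparum 3D7 were cultured in O+ erythrocytes and exposed to compounds for 72 h. Growth was read by the spectrophotometric parasite lactate dehydrogenase absorbance assay. IC50 values were determined graphically from dose-response curves.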

[6] = biological target: T1, Leucine aminopeptidase (Plasmodium falciparum 3D7); experiment: Inhibition of leucyl aminopeptidase activity in Plasmodium falciparum 3D7 at 0.1 uM using Leu-AMC as a substrate by spectrophotometer; how it was run: as §1
[7] = system: Plasmodium falciparum; experiment: Inhibition of alanyl aminopeptidase activity in Plasmodium falciparum 3D7 at 10 uM using Ala-AMC as a substrate by spectrophotometer; how it was run: as §1
[8] = biological target: T1, Leucine aminopeptidase (Plasmodium falciparum 3D7); experiment: Inhibition of leucyl aminopeptidase activity in Plasmodium falciparum 3D7 at 10 uM using Leu-AMC as a substrate by spectrophotometer; how it was run: as §1
[9] = biological target: T2, Aminopeptidase N (Sus scrofa, UniProt P15145); experiment: Inhibition of pig kidney microsomal aminopeptidase N
T2 sequence (P15145 whole entry): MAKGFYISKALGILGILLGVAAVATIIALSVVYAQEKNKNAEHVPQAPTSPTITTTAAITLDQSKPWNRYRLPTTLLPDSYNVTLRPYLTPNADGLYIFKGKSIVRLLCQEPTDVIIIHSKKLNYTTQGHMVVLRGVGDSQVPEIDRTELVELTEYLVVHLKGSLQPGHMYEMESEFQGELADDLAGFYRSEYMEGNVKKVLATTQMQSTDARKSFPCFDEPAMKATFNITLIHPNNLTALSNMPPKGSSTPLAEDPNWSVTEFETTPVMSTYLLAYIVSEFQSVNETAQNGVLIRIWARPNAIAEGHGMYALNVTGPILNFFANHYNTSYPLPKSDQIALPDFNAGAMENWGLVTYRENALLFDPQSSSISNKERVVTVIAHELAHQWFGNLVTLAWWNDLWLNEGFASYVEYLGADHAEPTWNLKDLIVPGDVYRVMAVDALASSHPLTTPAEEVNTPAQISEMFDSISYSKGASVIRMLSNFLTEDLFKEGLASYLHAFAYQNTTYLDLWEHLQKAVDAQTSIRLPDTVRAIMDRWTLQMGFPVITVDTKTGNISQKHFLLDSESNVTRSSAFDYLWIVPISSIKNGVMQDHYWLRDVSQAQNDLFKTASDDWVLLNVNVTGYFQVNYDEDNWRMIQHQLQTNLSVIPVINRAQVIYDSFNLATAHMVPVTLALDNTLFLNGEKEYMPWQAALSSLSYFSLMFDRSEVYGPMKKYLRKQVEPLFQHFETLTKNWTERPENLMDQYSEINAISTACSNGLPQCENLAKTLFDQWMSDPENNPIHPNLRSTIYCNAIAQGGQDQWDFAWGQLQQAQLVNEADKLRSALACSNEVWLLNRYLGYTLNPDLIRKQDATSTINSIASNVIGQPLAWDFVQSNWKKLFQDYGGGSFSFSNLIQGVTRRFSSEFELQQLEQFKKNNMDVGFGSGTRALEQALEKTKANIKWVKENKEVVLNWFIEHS

[10] = biological target: T1, Leucine aminopeptidase (Plasmodium falciparum 3D7); experiment: Inhibition of leucyl aminopeptidase activity in Plasmodium falciparum 3D7 at 0.1 uM using Leu-AMC as a substrate by spectrophotometer in presence of 1 mM CoCl2

Row | Compound | inhibition at 0.1 µM [1] | inhibition [2] | inhibition [3] | Ki [4] | IC50 [5] | inhibition [6] | inhibition at 10 µM [7] | inhibition [8] | Ki [9] | inhibition [10]
1 | NC(CCCC1CCCCC1)P(=O)(O)O (racemic) | 15% | 91% | 34% | 9.57 µM | 14 µM | 17% | 95% | 95% | 41.6 µM | 51%
2 | NC(CCC1CCCCC1)P(=O)(O)O (racemic) | 13% | 91% | 67% | 0.21 µM | 15 µM | 17% | 94% | 94% | 37.1 µM | 43%
3 | NC(CCCCc1ccccc1)P(=O)(O)O (racemic) | 28% | 92% | 61% | 0.33 µM | 22 µM | 28% | 97% | 97% | 3.69 µM | 25%
